Series [1] has as its target T1, PRMT1 (Rattus norvegicus, UniProt Q63009). Put plainly: radiometric P81 filter binding assay, PRMT1. The series is classed as biochemical. The following applies: for inhibition at 20 µM: read-out: inhibition of PRMT1.
Series [2] concerns the target PRMT5 (Homo sapiens, UniProt O14744). Put plainly: radiometric P81 filter binding assay, PRMT5. The series is classed as biochemical. Particulars: initial screening at 20 μM compound. In short, it runs like this: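 HA-PRMT5 was co-expressed with WDR77 in HEK293T cells and purified on HA-peptide agarose by peptide elution. Reactions at 30 °C used 50 mM HEPES pH 8.0, 50 mM NaCl, 1 mM EDTA, 0.5 mM DTT, with 0.5 μM [3H]SAM and 1 μM H4(1–20) peptide. Test compound at 20 μM was preincubated with enzyme and [3H]SAM for 5 min at room temperature, then peptide was added to start the reaction. Mixtures were spotted on P81 paper, washed with 50 mM NaHCO3 pH 9.0, and counted by scintillation. Controls lacked inhibitor, or both peptide and inhibitor.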

For series [3], the system named is HEL cells. As to the kind of experiment: CellTiter-Glo cell viability, HEL cells. The series is classed as cell-based. The following applies: HEL cells (JAK2V617F), 20 μM, 3 days. In short, it runs like this:
(§1)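 Leukemia cell lines were grown in RPMI plus 10% FBS and seeded at 1000–1500 cells per well. Cultures received 20 μM test compound or an equal amount of DMSO. CellTiter-Glo reagent was added at 0, 24, 48 and 72 h after treatment, and luminescence was read. Viability is expressed as viable cells in the treated group as a percentage of the DMSO control.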
In general terms: Cellular ATP, detected with luciferase, serves as a proxy for viable cell number.

The subject of series [4] is intracellular PRMT1 activity (GFP-ALY methylation) in 293T cells. As to the kind of experiment: GFP-ALY methylation in 293T cells. The series is classed as cell-based, human. The essentials: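 A stable 293T line expressing GFP-ALY, kept in DMEM plus 10% FBS, was exposed to 20 μM test compound for 15 h. Cells were lysed on ice for 30 min in H buffer (150 mM NaCl, 20 mM Tris pH 7.8, 1% NP-40, phosphatase/protease inhibitors, 1 mM DTT) and cleared at 12000g for 20 min. GFP-ALY was pulled down on GFP antibody beads and analysed by SDS–PAGE and ASYM24 Western blot with chemiluminescence detection.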

Series [5] deals with CHRF-288-11 cells. As to the kind of experiment: CellTiter-Glo cell viability, CHRF-288-11 cells. The series is classed as cell-based. The following applies: 20 μM, compared with HEL, Jurkat, HL-60. The essentials:
as §1

Series [6] deals with T1, PRMT1. As to the kind of experiment: steady-state kinetic analysis of PRMT1 inhibition. The series is classed as biochemical. The following applies: for Ki: Kis.
Series [7] concerns MOLM-13 cells. Put plainly: CellTiter-Glo cell viability, MOLM-13 cells. The series is classed as cell-based. The following applies: 20 μM, compared with HEL, Jurkat, HL-60. The essentials:
as §1

Series [8] addresses T1, PRMT1. Put plainly: competitive fluorescence anisotropy binding assay. Particulars: 524 nm, 0.2 μM H4-FL, 2.0 μM PRMT1, increasing compound concentration. The essentials:
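Recombinant His6-PRMT1 was expressed in E. coli BL21(DE3) and Ni-NTA purified. 0.2 μM fluorescein-H4(1–20) and 2 μM PRMT1 were mixed, then test compound was titrated in until anisotropy levelled off. Excitation was 498 nm and emission 524 nm. Anisotropy from several scans was plotted against inhibitor concentration.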
A general note: Fluorescence polarisation rises when a labelled molecule tumbles more slowly, as on binding a larger partner.

In series [9] the test system is leukemia cell lines. As to the kind of experiment: CellTiter-Glo cell viability, panel of leukemia cell lines. The series is classed as cell-based. Particulars: 10 different leukemia cell lines, 20 μM, 3 consecutive days.
The test system of series [10] is CMY cells. Put plainly: CellTiter-Glo cell viability, CMY cells. Particulars: 20 μM, compared with HEL, Jurkat, HL-60. The series is classed as cell-based. The essentials: as §1
Setting [11] is: varied H4-20, [3H]AdoMet fixed at 3 μM.

The term inhibition denotes the share of the control response that was lost under treatment. The term Ki denotes the dissociation constant of the complex between target and ligand, obtained from inhibition or displacement. A high value points to lower affinity.

T1 sequence (Q63009 whole entry): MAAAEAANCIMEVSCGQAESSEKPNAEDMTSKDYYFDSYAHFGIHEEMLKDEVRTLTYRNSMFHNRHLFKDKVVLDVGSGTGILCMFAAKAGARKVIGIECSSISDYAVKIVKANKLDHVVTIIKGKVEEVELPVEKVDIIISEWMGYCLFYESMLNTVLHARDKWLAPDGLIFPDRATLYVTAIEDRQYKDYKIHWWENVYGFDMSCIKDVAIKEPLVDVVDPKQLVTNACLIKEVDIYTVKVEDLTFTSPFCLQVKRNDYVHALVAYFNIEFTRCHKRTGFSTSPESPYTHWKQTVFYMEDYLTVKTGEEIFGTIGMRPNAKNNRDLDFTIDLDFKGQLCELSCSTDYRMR
Chain of PRMT5 (O14744 whole entry, species assumed): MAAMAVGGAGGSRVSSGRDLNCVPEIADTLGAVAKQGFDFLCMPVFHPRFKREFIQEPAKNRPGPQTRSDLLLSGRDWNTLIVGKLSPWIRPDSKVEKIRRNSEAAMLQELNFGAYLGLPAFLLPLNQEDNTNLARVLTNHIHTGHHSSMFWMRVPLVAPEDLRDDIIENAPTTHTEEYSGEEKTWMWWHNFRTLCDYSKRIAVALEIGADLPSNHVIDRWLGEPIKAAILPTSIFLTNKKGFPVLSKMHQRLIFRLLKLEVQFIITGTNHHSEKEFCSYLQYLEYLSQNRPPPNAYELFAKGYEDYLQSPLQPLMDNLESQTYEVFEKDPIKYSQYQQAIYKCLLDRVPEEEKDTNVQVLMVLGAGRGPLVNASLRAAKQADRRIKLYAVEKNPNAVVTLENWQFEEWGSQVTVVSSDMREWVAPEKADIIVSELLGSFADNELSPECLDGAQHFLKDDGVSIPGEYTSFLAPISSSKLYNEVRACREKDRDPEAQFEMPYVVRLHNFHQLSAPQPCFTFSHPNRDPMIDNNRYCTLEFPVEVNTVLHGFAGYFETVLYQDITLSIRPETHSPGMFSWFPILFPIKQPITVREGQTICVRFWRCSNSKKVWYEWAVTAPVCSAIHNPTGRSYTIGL
Chain of PRMT5 (Q9BQA1 whole entry partner, species assumed): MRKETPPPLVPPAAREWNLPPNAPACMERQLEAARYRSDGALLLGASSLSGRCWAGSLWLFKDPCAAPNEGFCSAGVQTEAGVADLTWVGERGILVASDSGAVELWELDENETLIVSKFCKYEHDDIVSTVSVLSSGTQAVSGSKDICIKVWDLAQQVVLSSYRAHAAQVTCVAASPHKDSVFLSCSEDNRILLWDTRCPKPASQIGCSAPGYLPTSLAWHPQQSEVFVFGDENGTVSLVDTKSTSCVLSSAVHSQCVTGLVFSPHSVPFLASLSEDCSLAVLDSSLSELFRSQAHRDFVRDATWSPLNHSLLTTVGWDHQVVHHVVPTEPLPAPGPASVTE

For the compound `N=C(N)c1ccc(-c2ccc(-c3ccc(OCCCCCCCCOc4ccc(-c5ccc(-c6ccc(C(=N)N)cc6)o5)cc4)cc3)o2)cc1` [Compound 2], in series [1], the inhibition at 20 µM is > 85%.

For `N=C(N)c1ccc(-c2ccc(-c3ccc(C(=N)N)c(F)c3)o2)cc1F` [Compound 21], in [2], the “inhibition of PRMT5” value is reported as “very weak activity”. The “inhibition of PRMT1” value in [1] (initial screening at 20 μM compound) is on record as “very weak activity”.

For `N=C(N)c1ccc(-c2ccc(-c3ccc(C(=N)N)cc3)o2)cc1` [Compound 1, 2,5-bis(4-amidinophenyl)furan], the cell growth result in [3] is on record as “except HEL cells”; in series [9], “inhibited cell growth for most of the leukemia cell lines”. For the same compound, in [4] (293T cells, 20 μM, 15 h, ASYM24 antibody), the “level of methylated GFP-ALY protein” value is “significantly reduced”. The cell membrane permeability result in series [4] (inferred from inhibition of cellular PRMT1 activity in 293T cells) is “permeable to cell membrane”. Besides, the inhibition at 20 µM in series [1] was > 75%. The “sensitivity of cell growth versus other cell lines” value in [5], in series [7] and in series [10] was “more sensitive” throughout. Besides, the Ki turned out to be 2.6 µM in series [6] (setting [11]) and 16 µM in series [6] (varied [3H]SAM, H4-20 fixed at 15 μM). Further, in series [6] (varied H4-20), the “Kis smaller than Kii” value is on record as “about 14 fold”. In series [6] (setting [11]), the Kii is 38 µM. Further, the “fluorescence anisotropy plateau of H4-FL and PRMT1 mixture” value in [8] was “about 0.055”.
